Laboratory results from paper PMC7115421 (European Journal of Medicinal Chemistry, 2009).

Columns and labels:
[1] = tested on: 184B5 immortalized breast cell line; experiment: SRB cytotoxicity assay, 184B5 non-cancer cells; assay type: cell-based, human; conditions: for killing of 184B5 non-cancer cells (in words): combined with constant amount of Akt inhibitors 7–10 (0.04, 0.4, 3.5, 0.5 μM)
[2] = tested on: MCF7 breast cancer cell line; experiment: SRB cytotoxicity assay, MCF7; assay type: cell-based, human
Outline: (§1)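 Cells grown in RPMI 1640 with 10% FBS and 2 mM L-glutamine at 37 °C, 5% CO2. 5000–10,000 cells/well seeded 24 h before dosing. Seven concentrations from 2–10-fold serial dilutions; medium with matched DMSO as control. After 48 h: TCA fixation (60 min, 4 °C), 0.4% SRB, Tris solubilisation, absorbance 515–564 nm. Growth = (Ti−Tz)/(C−Tz)×100. GI50 from variable-slope sigmoidal fit; triplicates, ≥3 experiments.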

[3] = tested on: MDA-MB231 breast cancer cell line; experiment: SRB cytotoxicity assay, MDA-MB231; assay type: cell-based; conditions: Homo sapiens
Outline: as §1

[4] = tested on: MDA-MB468, MDA-MB231 and MCF7 breast cancer cell lines; experiment: SRB cytotoxicity assay, three breast cancer cell lines together; assay type: cell-based, human; conditions: for sensitization of cell killing by PI3K-Akt inhibitors (in words): in combination with GI20 doses of PI3K-Akt inhibitors, three breast cancer cell lines
Outline: (§2)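 Cells plated at 5000–10,000/well and held 24 h at 37 °C, 5% CO2; time-zero wells TCA-fixed. Test compound from DMSO stock, seven concentrations (2–10-fold dilutions), 48 h; DMSO-matched medium control. Cold TCA fixation (10% final), 60 min, 4 °C; 0.4% SRB stain; Tris base solubilisation; A515–564 nm. Growth % = (Ti−Tz)/(C−Tz)×100; GI values from variable-slope sigmoidal fit; triplicates, ≥3 independent experiments.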

[5] = tested on: MDA-MB468 breast cancer cell line; experiment: SRB cytotoxicity assay, MDA-MB468; assay type: cell-based; conditions: Homo sapiens
Outline: as §1

[6] = tested on: MDA-MB468, MDA-MB231, MCF7 and 184B5; experiment: SRB cytotoxicity assay, all four cell lines together; assay type: cell-based, human; conditions: for cytotoxicity (in words) on the four cell lines: PI3K-Akt inhibitor alone; for average GI20 values on the four cell lines: average over MDA-MB468, MDA-MB231, MCF7, 184B5
Outline: as §2

CCN(CC)CCCC(C)Nc1ccnc2cc(Cl)ccc12 (centres unmarked) [Compound 1, Chloroquine diphosphate]
IC50 ([1]; Homo sapiens, 184B5): 76.1 µM
IC50 ([2]; Homo sapiens, MCF7): 38.4 µM
GI50 ([2]; Homo sapiens, MCF7, 48 h): 38.4 ± 1.2 µM
IC50 ([3]; MDA-MB-231): 22.5 µM
GI50 ([3]; MDA-MB-231, 48 h): 22.5 ± 1.44 µM
GI50 ([4]; Homo sapiens, read-out: GI50 on the cancer cell lines (range)): 22.5 to 38.4 µM
IC50 ([5]; MDA-MB-468): 28.6 µM
GI50 ([5]; MDA-MB-468, 48 h): 28.6 ± 1.25 µM

CN(C)CCNc1ccnc2cc(F)ccc12 [Compound 5, N′-(7-Fluoro-quinolin-4-yl)-N,N-dimethyl-ethane-1,2-diamine]
sensitization of cell killing by PI3K-Akt inhibitors (in words) [4]: substantial enhancement of cell killing

COc1ccc2c(NCCN(C)C)ccnc2c1 [Compound 6, N′-(7-Methoxy-quinolin-4-yl)-N,N-dimethyl-ethane-1,2-diamine]
sensitization of cell killing by PI3K-Akt inhibitors (in words) [4]: not very effective

CN(C)CCNc1ccnc2cc(Cl)ccc12 [Compound 4, N′-(7-Chloro-quinolin-4-yl)-N,N-dimethyl-ethane-1,2-diamine]
sensitization of cell killing by PI3K-Akt inhibitors (in words) [4]: substantial enhancement of cell killing

CC[n+]1c(C=CN(C)c2ccccc2)n(-c2ccccc2)c2ccc(-c3nc4ccccc4s3)cc21.[I-] [Compound 7, 6-Benzothiazol-2-yl-1-ethyl-2-[2-(methyl-phenyl-amino)-vinyl]-3-phenyl-3H-benzoimidazol-1-ium Iodide]
cytotoxicity (in words) on the four cell lines [6]: the most cytotoxic
average GI20 values on the four cell lines [6]: 0.04 µM

O=c1cc(N2CCOCC2)oc2c(-c3ccccc3)cccc12 [Compound 10, 2-Morpholin-4-yl-8-phenyl-chromen-4-one]
average GI20 values on the four cell lines [6]: 0.52 µM

CCCCNc1ccnc2cc(Cl)ccc12 [Compound 2, Butyl-(7-chloro-quinolin-4-yl)-amine]
killing of 184B5 non-cancer cells (in words) [1]: effectively killed
sensitization of cell killing by PI3K-Akt inhibitors (in words) [4]: generally not effective sensitizers

CCCCNc1ccnc2cc(F)ccc12 [Compound 3, Butyl-(7-fluoro-quinolin-4-yl)-amine]
killing of 184B5 non-cancer cells (in words) [1]: effectively killed
sensitization of cell killing by PI3K-Akt inhibitors (in words) [4]: generally not effective sensitizers

O=c1[nH]c2ccccc2n1C1CCN(Cc2ccc(-c3nc4cc5nc[nH]c5cc4nc3-c3ccccc3)cc2)CC1 [Compound 8, 1-{1-[4-(7-Phenyl-1H-imidazo[4,5-g]quinoxalin-6-yl)-benzyl]-piperidin-4-yl}-1,3-dihydro-benzoimidazol-2-one]
cell killing (in words) of MCF7 ([2]; PI3K-Akt inhibitor alone, not other cells examined): killed MCF7 cells effectively

CCN(CC)CCCCN1c2ccccc2OC2C=CC(Cl)=CC21.Cl (centres unmarked) [Compound 9, [4-(2-chloro-4a,10a-dihydro-phenoxazin-10-yl)-butyl]-diethyl-amine hydrochloride]
cytotoxicity (in words) on the four cell lines [6]: only week cytotoxicity
